Measurements pooled from the literature.
Compare with care: the assays were run in different laboratories.
Target: Dual specificity protein kinase TTK (TTK, Homo sapiens, UniProt P33981)
One construct used (P33981 1-857): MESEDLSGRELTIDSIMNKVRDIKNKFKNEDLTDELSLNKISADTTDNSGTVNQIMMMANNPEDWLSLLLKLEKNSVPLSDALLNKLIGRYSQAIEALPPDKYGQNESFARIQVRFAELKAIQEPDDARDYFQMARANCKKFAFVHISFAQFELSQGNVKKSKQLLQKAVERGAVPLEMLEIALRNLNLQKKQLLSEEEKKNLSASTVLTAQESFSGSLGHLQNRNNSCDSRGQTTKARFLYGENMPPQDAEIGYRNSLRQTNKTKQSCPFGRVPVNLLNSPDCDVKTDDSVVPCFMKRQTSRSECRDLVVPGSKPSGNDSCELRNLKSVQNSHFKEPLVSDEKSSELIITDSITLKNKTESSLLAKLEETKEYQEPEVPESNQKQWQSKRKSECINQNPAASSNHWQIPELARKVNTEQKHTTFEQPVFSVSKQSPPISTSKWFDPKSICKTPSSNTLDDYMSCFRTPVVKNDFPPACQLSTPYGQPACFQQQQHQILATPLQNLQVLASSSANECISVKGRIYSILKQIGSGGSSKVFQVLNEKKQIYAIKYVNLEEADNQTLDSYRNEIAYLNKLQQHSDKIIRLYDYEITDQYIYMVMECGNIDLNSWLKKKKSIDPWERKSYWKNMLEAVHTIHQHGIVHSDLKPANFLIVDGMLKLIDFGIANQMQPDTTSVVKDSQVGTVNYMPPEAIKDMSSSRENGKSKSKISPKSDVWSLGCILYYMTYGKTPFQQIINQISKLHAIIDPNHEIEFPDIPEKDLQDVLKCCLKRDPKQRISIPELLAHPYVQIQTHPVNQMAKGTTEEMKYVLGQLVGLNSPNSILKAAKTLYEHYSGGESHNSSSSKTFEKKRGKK

Compound	assay	setting	remaining binding [%]
CNC(=O)[C@@H]1CC[C@@H](n2c(-c3ccc4cnccc4c3)nc3ccc(C(=O)NCc4cccc(C(N)=O)c4)cc32)C1	binding, competition with immobilised ligand	1 µM	100
CNC(=O)Nc1ccc2c(c1)CC[C@@]21OC(=O)N(CC(=O)N(Cc2ccc(F)cc2)[C@@H](C)C(F)(F)F)C1=O	cell-free assay, competition with immobilised ligand	1 µM	100
O=C(Nc1c[nH]nc1C(=O)NC1CCNCC1)c1cc(F)cc(F)c1	binding, competition with immobilised ligand	1 µM	100
Nc1ncc2c(n1)-c1c([nH]c3ccc(C#CC4CC4)cc13)CCCC2	binding, competition with immobilised ligand	1 µM	100
COc1cnc(Nc2cccc(S(N)(=O)=O)c2)nc1N1CCN(c2ccccc2)C(=O)C1	binding, competition with immobilised ligand	1 µM	77
O=C(c1ccc(Nc2ncc(Cl)c(-c3ccc(Cl)s3)n2)cc1)N1CCC(N2CCCC2)CC1	binding, competition with immobilised ligand	1 µM	26
c1cncc(-c2cccc(Nc3nccc(NC4CCCCC4)n3)c2)c1	binding, competition with immobilised ligand	10 µM	30
c1cnn2ncc(-c3ccnc(N4CCC45COC5)n3)c2c1	binding	1 µM	61
CO[C@@H](C)c1c(Nc2ccc([C@H](N(C)C(=O)C3CCS(=O)(=O)CC3)C(F)(F)F)cc2)cnc2cc(Cl)nn12	cell-free assay, competition with immobilised ligand	1 µM	77
COc1ncc2cc3ccccc3nc2c1C#N	cell-free assay, competition with immobilised ligand	5 µM	85
C[C@@H]1CCN(c2nccc(-c3cnn4ncccc34)n2)C1	binding	1 µM	46
NS(=O)(=O)c1cc(NC(=O)Cc2ccccc2)ccc1Oc1cccc(Cl)c1	cell-free assay, competition with immobilised ligand	1 µM	91
N[C@@H]1CCN(c2nccc(-c3cnn4ncccc34)n2)C1	binding	1 µM	100
CC1=C(C#N)C(c2ccc3c(c2)c(NC(=O)c2ccccc2C)nn3C)C(C#N)=C(C)N1	cell-free assay, competition with immobilised ligand	1 µM	82
CN(C)c1nccc(-c2cnc3ncccn23)n1	binding	1 µM	74
O=C(N[C@H]1CCCCC/C=C\C2C[C@@]2(C(=O)O)NC(=O)[C@@H]2C[C@@H](Oc3ccncc3)CN2C1=O)OC1CCCC1 (stereo partly drawn)	binding, competition with immobilised ligand	1 µM	79
CN(C)c1ncc(F)c(-c2cnn3ncccc23)n1	binding	1 µM	66
O=C(c1ccc(Nc2nccc(-c3cc4ccccc4s3)n2)cc1)N1CCC(N2CCCC2)CC1	binding, competition with immobilised ligand	1 µM	57
CCOC(=O)c1cc2cc(-c3cc(C(=O)NCc4ccc(C(=O)O)cc4)nn3C)ccc2[nH]1	cell-free assay, competition with immobilised ligand	0.1 µM	93
CN(CCCC(F)(F)F)c1nccc(-c2cnn3ncccc23)n1	binding	1 µM	64
O=C(NCCCN1CCOCC1)c1ccc(Nc2nccc(-c3cc4ccccc4s3)n2)cc1	binding, competition with immobilised ligand	1 µM	72
